{"source": "ChEMBL document CHEMBL1142431", "about": "“Benzodioxoles: novel cannabinoid-1 receptor inverse agonists for the treatment of obesity” (J Med Chem, 2008)", "key": {"[1]": {"species": "Homo sapiens", "assay": "Selectivity for human CB1 receptor over human glucocorticoid receptor"}, "[2]": {"species": "Homo sapiens", "assay": "Selectivity for human CB1 receptor over human dopamine D2S receptor"}, "[3]": {"species": "Homo sapiens", "assay": "Selectivity for human CB1 receptor over human CB2 receptor"}, "[4]": {"assay": "Aqueous solubility at pH 6.5 by lyophilisation solubility assay", "format": "physicochemical", "summary_of_the_method": "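Duplicate samples from 10 mM DMSO stock; DMSO evaporated 1 h, residue taken up in 50 mM phosphate buffer pH 6.5, stirred 1 h, shaken 2 h, left overnight. Filtrate and 1/10 dilution read by direct UV or HPLC-UV against four-point calibration; range for MW 500 0-666 µg/mL; >80% dissolved reported as greater-than.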"}, "[5]": {"assay": "Selectivity for human CB1 receptor over sodium channel"}, "[6]": {"species": "Homo sapiens", "assay": "Selectivity for human CB1 receptor over human NK3 receptor"}, "[7]": {"assay": "Selectivity for human CB1 receptor over L type calcium channel at verapamil site"}, "[8]": {"assay": "Permeability from apical to basolateral side of human Caco-2 cell membrane", "format": "ADME, cell-based", "conditions": "read-out: permeability"}, "[9]": {"assay": "Selectivity for human CB1 receptor over chloride channel"}, "[10]": {"species": "Homo sapiens", "assay": "Selectivity for human CB1 receptor over human dopamine D3 receptor"}, "[11]": {"target": "Cannabinoid receptor 1 (Homo sapiens, UniProt P21554)", "sequence (P21554 whole entry)": "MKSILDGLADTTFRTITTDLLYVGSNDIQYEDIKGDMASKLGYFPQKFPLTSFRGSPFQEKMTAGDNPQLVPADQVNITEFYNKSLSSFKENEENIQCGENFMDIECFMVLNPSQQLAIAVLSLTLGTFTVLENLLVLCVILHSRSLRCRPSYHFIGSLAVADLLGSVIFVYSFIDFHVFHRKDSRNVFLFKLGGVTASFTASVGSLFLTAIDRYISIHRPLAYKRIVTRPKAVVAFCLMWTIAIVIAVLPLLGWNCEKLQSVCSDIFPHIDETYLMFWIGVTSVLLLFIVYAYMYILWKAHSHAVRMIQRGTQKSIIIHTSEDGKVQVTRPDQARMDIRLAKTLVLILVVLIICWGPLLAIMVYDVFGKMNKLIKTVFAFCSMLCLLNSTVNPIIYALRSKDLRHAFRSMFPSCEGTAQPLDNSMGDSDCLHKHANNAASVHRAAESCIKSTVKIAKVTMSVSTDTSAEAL", "assay": "biochemical", "format": "cell-based, HEK293"}, "[12]": {"species": "Homo sapiens", "assay": "Selectivity for human CB1 receptor over human adenosine A3 receptor"}, "[13]": {"assay": "Selectivity for human CB1 receptor over Kv channel"}, "[14]": {"species": "Homo sapiens", "assay": "Selectivity for human CB1 receptor over human progesterone receptor"}, "[15]": {"species": "Homo sapiens", "assay": "Selectivity for human CB1 receptor over human bradykinin B2 receptor"}, "[16]": {"assay": "Selectivity for human CB1 receptor over histamine H2 receptor"}, "[17]": {"assay": "Selectivity for human CB1 receptor over neuropeptide Y receptor"}, "[18]": {"species": "Homo sapiens", "assay": "Selectivity for human CB1 receptor over human ETA receptor"}, "[19]": {"assay": "Selectivity for human CB1 receptor over GABA receptor"}, "[20]": {"test_system": "Liver microsomes", "assay": "Clearance in rat liver microsomes", "format": "ADME, Microsome", "conditions": "microsomes", "summary_of_the_method": "(§1)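 Test compound at 2 µM incubated with liver microsomes (0.5 mg protein/mL) in 50 mM potassium phosphate pH 7.4 at 37 °C. Reaction started with an NADPH-generating system (glucose-6-phosphate 3.2 mM, NADP 2.6 mM, MgCl2 6.5 mM). Six samples over 30 min, quenched in methanol with internal standard, then LC-MS/MS for substrate depletion. CLint taken from the first-order decay, normalized to protein.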"}, "[21]": {"assay": "Selectivity for human CB1 receptor over choline transporter"}, "[22]": {"assay": "Selectivity for human CB1 receptor over P2Y receptor"}, "[23]": {"assay": "Selectivity for human CB1 receptor over adrenergic alpha-1 receptor"}, "[24]": {"assay": "Selectivity for human CB1 receptor over DAT"}, "[25]": {"assay": "Selectivity for human CB1 receptor over 5HTT"}, "[26]": {"species": "Homo sapiens", "assay": "Selectivity for human CB1 receptor over human CCK1 receptor"}, "[27]": {"species": "Homo sapiens", "assay": "Selectivity for human CB1 receptor over human adrenergic beta-1 receptor"}, "[28]": {"species": "Homo sapiens", "assay": "Selectivity for human CB1 receptor over human CCK2 receptor"}, "[29]": {"species": "Homo sapiens", "assay": "Selectivity for human CB1 receptor over human estrogen receptor"}, "[30]": {"assay": "Selectivity for human CB1 receptor over kainate receptor"}, "[31]": {"test_system": "Rattus norvegicus", "assay": "Reduction in progression of body weight in diet-induced obesity Sprague-Dawley rat model at 10 mg/kg, po for 16 days", "format": "functional, organism-based", "set-up": "dose 10 mg/kg", "summary_of_the_method": "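Obese Sprague-Dawley rats (HFD 10 weeks from 3 weeks old, selected as >2 SD above chow controls), n = 9 per group, gavage-adapted 3 days, then dosed daily by gavage at 5:00 p.m. for 16 days in water with 7.5% gelatine and 0.62% NaCl, 2 mL/kg; body weight and food intake recorded daily.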"}, "[32]": {"assay": "Selectivity for human CB1 receptor over TRH receptor"}, "[33]": {"test_system": "Rattus norvegicus", "assay": "Reduction in body fat in po dosed diet-induced obesity Sprague-Dawley rat model", "format": "functional, organism-based", "summary_of_the_method": "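Sprague-Dawley rats fed HFD from 3 weeks of age for 10 weeks; high responders (body weight exceeding chow controls by >2 SD) grouped n = 9. After 3 days gavage adaptation, daily oral dosing at 5:00 p.m. for 2 weeks in 7.5% gelatine/0.62% NaCl in water, 2 mL/kg. Fat and lean mass by MRI before and at end of treatment.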"}, "[34]": {"assay": "Selectivity for human CB1 receptor over neuronal N receptor"}, "[35]": {"species": "Homo sapiens", "assay": "Selectivity for human CB1 receptor over human vanilloid V2 receptor"}, "[36]": {"species": "Homo sapiens", "assay": "Selectivity for human CB1 receptor over human MC4 receptor"}, "[37]": {"assay": "Selectivity for human CB1 receptor over L type calcium channel at DHP site"}, "[38]": {"test_system": "Liver microsomes", "assay": "Clearance in human liver microsomes", "format": "ADME, Microsome", "conditions": "microsomes", "summary_of_the_method": "as §1"}, "[39]": {"species": "Homo sapiens", "assay": "Selectivity for human CB1 receptor over human NET"}, "[40]": {"assay": "Selectivity for human CB1 receptor over histamine H3 receptor"}, "[41]": {"assay": "Selectivity for human CB1 receptor over CRF1 receptor"}, "[42]": {"species": "Homo sapiens", "assay": "Selectivity for human CB1 receptor over human vanilloid V1a receptor"}, "[43]": {"assay": "Selectivity for human CB1 receptor over opiate receptor"}, "[44]": {"assay": "Selectivity for human CB1 receptor over central imidazoline I2 receptor"}, "[45]": {"species": "Homo sapiens", "assay": "Selectivity for human CB1 receptor over human NK2 receptor"}, "[46]": {"species": "Homo sapiens", "assay": "Selectivity for human CB1 receptor over human LTD4 receptor"}, "[47]": {"assay": "Selectivity for human CB1 receptor over SK1 calcium channel"}, "[48]": {"assay": "Partition coefficient, log D at pH 6.5", "format": "physicochemical", "conditions": "octanol/water"}, "[49]": {"species": "Homo sapiens", "assay": "Selectivity for human CB1 receptor over human ETB receptor"}, "[50]": {"assay": "Selectivity for human CB1 receptor over PCP receptor"}, "[51]": {"species": "Homo sapiens", "assay": "Selectivity for human CB1 receptor over human bradykinin B1 receptor"}, "[52]": {"assay": "Selectivity for human CB1 receptor over AMPA receptor"}, "[53]": {"species": "Homo sapiens", "assay": "Selectivity for human CB1 receptor over human NK1 receptor"}, "[54]": {"assay": "Solubility in fasted state stimulated intestinal fluid at pH 6.5", "format": "physicochemical", "conditions": "fasted state simulated intestinal fluid"}, "[55]": {"species": "Homo sapiens", "assay": "Selectivity for human CB1 receptor over human dopamine D1 receptor"}, "[56]": {"assay": "Selectivity for human CB1 receptor over peripheral imidazoline I1 receptor"}, "[57]": {"species": "Homo sapiens", "assay": "Selectivity for human CB1 receptor over human dopamine D4.4 receptor"}, "[58]": {"assay": "Selectivity for human CB1 receptor over adrenergic alpha-2 receptor"}, "[59]": {"species": "Homo sapiens", "assay": "Selectivity for human CB1 receptor over human AT1 receptor"}, "[60]": {"assay": "Selectivity for human CB1 receptor over androgen receptor"}, "[61]": {"assay": "Selectivity for human CB1 receptor over GABA transporter"}, "[62]": {"test_system": "Mus musculus", "assay": "Reversal of CP-55940-induced hypothermia in NMRI mouse assessed as rectal temperature at 30 mg/kg, ip", "format": "functional", "conditions": "route intraperitoneal, read-out: ID50 (the source's name)", "summary_of_the_method": "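Mice housed eight per group, eight per dose, habituated at least 2 h. Test compound in 0.3% Tween 80 (10 mL/kg) given 90 min before CP 55940 (0.3 mg/kg iv, same vehicle). Body temperature read 20 min before compound, just before CP 55940, and 20 min after it.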"}, "[63]": {"assay": "Selectivity for human CB1 receptor over 5HT receptor"}}, "note": "Active and inactive are the calls of the source. No cut-off for these calls is given here.", "data": [{"compound": "O=C(c1cc2c(cc1F)O[C@](c1ccc(F)cc1)(c1ccc(Cl)cc1Cl)O2)N1CCOCC1", "values": [{"measurement": "Selectivity ratio", "setting": "[1]", "result": 300}, {"measurement": "Selectivity ratio", "setting": "[2]", "result": 300}, {"measurement": "Selectivity ratio", "setting": "[3]", "result": 1000}, {"measurement": "solubility", "setting": "[4]", "result": "< 1", "unit": "µg/mL"}, {"measurement": "Selectivity ratio", "setting": "[5]", "result": 300}, {"measurement": "Selectivity ratio", "setting": "[6]", "result": 300}, {"measurement": "Selectivity ratio", "setting": "[7]", "result": 300}, {"measurement": "Papp A→B", "setting": "[8]", "result": 10.6, "unit": "×10⁻⁶ cm/s"}, {"measurement": "Selectivity ratio", "setting": "[9]", "result": 300}, {"measurement": "Selectivity ratio", "setting": "[10]", "result": 300}, {"measurement": "Ki", "setting": "[11]", "result": 3.3, "unit": "nM"}, {"measurement": "Selectivity ratio", "setting": "[12]", "result": 300}, {"measurement": "Selectivity ratio", "setting": "[13]", "result": 300}, {"measurement": "Selectivity ratio", "setting": "[14]", "result": 300}, {"measurement": "Selectivity ratio", "setting": "[15]", "result": 300}, {"measurement": "Selectivity ratio", "setting": "[16]", "result": 300}, {"measurement": "Selectivity ratio", "setting": "[17]", "result": 300}, {"measurement": "Selectivity ratio", "setting": "[18]", "result": 300}, {"measurement": "Selectivity ratio", "setting": "[19]", "result": 300}, {"measurement": "clearance", "setting": "[20]", "result": 27, "unit": "µL/min/mg"}, {"measurement": "Selectivity ratio", "setting": "[21]", "result": 300}, {"measurement": "Selectivity ratio", "setting": "[22]", "result": 300}, {"measurement": "Selectivity ratio", "setting": "[23]", "result": 300}, {"measurement": "Selectivity ratio", "setting": "[24]", "result": 300}, {"measurement": "Selectivity ratio", "setting": "[25]", "result": 300}, {"measurement": "Selectivity ratio", "setting": "[26]", "result": 300}, {"measurement": "Selectivity ratio", "setting": "[27]", "result": 300}, {"measurement": "Selectivity ratio", "setting": "[28]", "result": 300}, {"measurement": "Selectivity ratio", "setting": "[29]", "result": 300}, {"measurement": "Selectivity ratio", "setting": "[30]", "result": 300}, {"measurement": "Activity", "setting": "[31]", "result": "Active"}, {"measurement": "Selectivity ratio", "setting": "[32]", "result": 300}, {"measurement": "Activity", "setting": "[33]", "result": "Active"}, {"measurement": "Selectivity ratio", "setting": "[34]", "result": 300}, {"measurement": "Selectivity ratio", "setting": "[35]", "result": 300}, {"measurement": "Selectivity ratio", "setting": "[36]", "result": 300}, {"measurement": "Selectivity ratio", "setting": "[37]", "result": 300}, {"measurement": "clearance", "setting": "[38]", "result": 11, "unit": "µL/min/mg"}, {"measurement": "Selectivity ratio", "setting": "[39]", "result": 300}, {"measurement": "Selectivity ratio", "setting": "[40]", "result": 300}, {"measurement": "Selectivity ratio", "setting": "[41]", "result": 300}, {"measurement": "Selectivity ratio", "setting": "[42]", "result": 300}, {"measurement": "Selectivity ratio", "setting": "[43]", "result": 300}, {"measurement": "Selectivity ratio", "setting": "[44]", "result": 300}, {"measurement": "Selectivity ratio", "setting": "[45]", "result": 300}, {"measurement": "Selectivity ratio", "setting": "[46]", "result": 300}, {"measurement": "Selectivity ratio", "setting": "[47]", "result": 300}, {"measurement": "logD", "setting": "[48]", "result": "> 4"}, {"measurement": "Selectivity ratio", "setting": "[49]", "result": 300}, {"measurement": "Selectivity ratio", "setting": "[50]", "result": 300}, {"measurement": "Selectivity ratio", "setting": "[51]", "result": 300}, {"measurement": "Selectivity ratio", "setting": "[52]", "result": 300}, {"measurement": "Selectivity ratio", "setting": "[53]", "result": 300}, {"measurement": "solubility", "setting": "[54]", "result": 129, "unit": "µg/mL"}, {"measurement": "Selectivity ratio", "setting": "[55]", "result": 300}, {"measurement": "Selectivity ratio", "setting": "[56]", "result": 300}, {"measurement": "Selectivity ratio", "setting": "[57]", "result": 300}, {"measurement": "Selectivity ratio", "setting": "[58]", "result": 300}, {"measurement": "Selectivity ratio", "setting": "[59]", "result": 300}, {"measurement": "Selectivity ratio", "setting": "[60]", "result": 300}, {"measurement": "Selectivity ratio", "setting": "[61]", "result": 300}, {"measurement": "ED50", "setting": "[62]", "result": 4, "unit": "mg/kg"}, {"measurement": "Selectivity ratio", "setting": "[63]", "result": 300}]}]}
